ChEMBL document CHEMBL4513216, “Probing the Open Global Health Chemical Diversity Library for Multistage-Active Starting Points for Next-Generation Antimalarials” (ACS Infect Dis, 2020)

Test: Toxicity liver stage against HepG2, at 10uM
Assay type: cell-based
Design: test concentration 10 uM, cell line HepG2-A16-CD81EGFP
Conditions: human, HepG2-A16-CD81EGFP cells; read-out: INHIBITION
In short: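 Uninfected HepG2-A16-CD81EGFP cells, 3 × 10^3 per well, 1536-well, plated on prespotted compound at 10 μM final, parasite-free screening media added to match infected plates; puromycin 10 μM positive, DMSO 0.5% negative; run in parallel with 48 h PbLuc assay at 37 °C, 5% CO2; viability by CellTiter-Glo luminescence, normalized to controls.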

Structure (SMILES) | cytotoxicity at 10 µM [%]
O=C(c1ccccc1)C1CCN(Cc2cc3c(cc2O)CCC3)CC1 | 24.2
CC1CCCCN1C(=O)CCn1cnc2sccc2c1=O (centres undefined) | 3.63
O=C(O)c1cc(N2C[C@H](NC(=O)C3CCOCC3)[C@@H](C3CC3)C2)ccn1 | -4.23
Cc1ccc(C2(C(=O)N3CCC(n4cc(C(C)O)nn4)CC3)CC2)cc1 (centres undefined) | -2.26
Cc1ccc(C(CNC(=O)NCc2ccccn2)N2CCOCC2)o1 (centres undefined) | -14.9
C[C@@H]1C[C@H](C(F)(F)F)n2nc(C3CCN(C(=O)C(C)(C)C)CC3)cc2N1 | -32.8
Cc1ccc2nc(C(=O)N3CCCC[C@]4(C)NC(=O)CCC[C@H]34)cn2c1 | -9.99
O=C(c1ccc(F)cc1)N1CCC2(CCCN2CC2CC2)CC1 | 5.05
CN(CCc1ccccn1)C(=O)c1cccs1 | 3.45
NC(=O)CN1CCCC(CCCc2ccccn2)(C(N)=O)C1 (centres undefined) | -23.5
CC(C)N1CCCC(Cc2cncc(Br)c2)CC1 (centres undefined) | -7.5
CNCC(=O)Nc1cccc(-c2cnc(NCCS(C)(=O)=O)nc2)c1 | -1.31
CCCc1nc(C)cc(N2CCNC(C(=O)NC3CC3)C2)n1 (centres undefined) | -56.5
CSc1cc2c(cc1NC(=O)NCc1ccncc1)OCCO2 | 7.55
CC(C)c1noc(Cn2ncn3cccc3c2=O)n1 | -4.1
Cc1ccnc(NCCNC(=O)CCNC(=O)c2ccccc2F)c1 | 1.5
CC(C)NC(=O)NCC1(COc2cnccn2)C[C@@H](O)[C@@H](O)C1 (some centres undefined) | -9.85
CCN(Cc1c(F)cccc1F)Cn1nc(C)c2c(C)onc2c1=O | -1.52
O=C(NCCc1ccccn1)[C@@H]1CC[C@@H]2[C@@H](CCN2Cc2ccoc2)O1 | 8.21
CCc1nc2c(c(NCc3cc(-c4cccnc4)no3)n1)CCNCC2 | 0.811
Cc1ccc(C(=O)N2CCSCC2)cc1NC(=O)NCC1CCC1 | 3.07
CCC(=O)N1CCCC(c2nc(N(C)C)ncc2-c2ccc(F)cc2)C1 (centres undefined) | 28.1

Structure (SMILES) | cytotoxicity at 10 µM [%]
CN(C)CCN(Cc1ccc(C(F)(F)F)cc1)C(=O)c1cc[nH]n1 | 3.95
Cc1nn(C)c(C)c1C1COCCN1C(=O)c1n[nH]c2ccccc12 (centres undefined) | -8.72
CNC(=O)CCN(C)CC1(c2ccc(Br)cc2)CC1 | -12.5
CCN1C[C@H]2C3(CCN(S(C)(=O)=O)CC3)CC[C@@]2(C(=O)N(C)C)C1 | -107
Cc1cc(CNC(=O)C2CC(=O)N(CCN(C)C)C2)cc(C)n1 (centres undefined) | 3.05
CC1CCC(NCCNC(=O)c2cccs2)CC1 (centres undefined) | -11.8
Cc1cc(C)n(C2CCN(S(=O)(=O)N3CCOCC3)CC2)n1 | 3.88
Cc1nc(C)n(CC2CN(CCc3ccccn3)CCO2)n1 (centres undefined) | 4.89
COCCn1ccnc1CN1CCc2[nH]cnc2C1c1cnn(C)c1C (centres undefined) | -2.77
CCc1cc(N2CCS(=O)(=O)CC2)n2nc(C)c(C)c2n1 | -4.02
CCn1cc(NC(=O)NCCc2ccc3c(c2)OCO3)cn1 | 2.04
CCC(Nc1nnnn1-c1ccccc1)C(=O)Nc1nc(C)cs1 (centres undefined) | -23
CC(C)c1nccn1C1CCCN(C(=O)c2ccsc2)C1 (centres undefined) | -5.2
CCOC(=O)c1cnn(-c2cc(C)ccn2)c1N | 11.3
CS(=O)(=O)N1CCC(C(=O)N2CCC3(CC2)OCCCO3)CC1 | 1.91
CCc1nccn1-c1cncc(C2CCN(C(=O)COC)CC2)n1 | -37.3
c1cnc2nc(N3CCc4c(ncn4C4CC4)C3)ccc2n1 | 6.47
CCCC1CN(CCOC)C(=O)c2cccnc2O1 (centres undefined) | 5.42
O=C(Nc1ccc(F)cc1)C(c1ccccc1)N1CCOCC1 (centres undefined) | -3.84
COc1ccc2c(C)c(C(=O)NC3CCOCC3)oc2c1 | 15.2
CN(Cc1ccncc1)C1CC2(CCN(c3ncccn3)CC2)C1 | 13.1
Cn1cnc2c1C(COCC1CCOCC1)CN(C1CCOCC1)C2 (centres undefined) | -4.22

Structure (SMILES) | cytotoxicity at 10 µM [%]
CC(C#N)CSc1ccccc1NCC(=O)NC1CCCCC1 (centres undefined) | 9.37
CC(C)(C)C(=O)NCC(=O)Nc1cccnc1 | -4.96
COc1ccc(Cn2nc(C(N)=O)ccc2=O)c(Cl)c1 | 10.2
Cc1ncc(CN(C)Cc2nc3cc(Cl)ccc3n2C)s1 | -42.9
O=C(CC1CCc2ccccc21)N1CCC(O)(c2cccnc2)CC1 (centres undefined) | 7.19
O=C(c1cnc(-c2ccccn2)s1)N1CCCC1Cn1cccn1 (centres undefined) | -5
Cc1nnc([C@@]23CCO[C@@H]2CCN(S(=O)(=O)c2ccccc2)C3)o1 | -99.4
NC(=O)NC(CC(=O)N1CCc2sccc2C1)c1ccccc1F (centres undefined) | 3.5
CCN(Cc1noc(CC(C)C)n1)C[C@]1(O)CCCN2CCCC[C@@H]21 | -6.91
Cc1cccc(CN2C[C@@H]3COC[C@]3(COCC(=O)N(C)C)C2)n1 | -1.95
CC(C#N)CN(C)C(=O)CCNC(=O)OC(C)(C)C (centres undefined) | 4.94
CCOCCCNC(=O)CCCC(=O)n1nc(C)c2ccccc21 | -1.29
CC(=O)N1CCC(c2nc3ccc(-c4cccc(F)c4)cn3n2)CC1 | 12.4
CCO[C@H]1C[C@@H](O)C12CCN(C(=O)CCN1CCCC1=O)CC2 | 2.12
COc1ccccc1Nc1nc2c(C)nn(C)c2c(=O)n1C | 2.56
CN(C(=O)Cc1ccn(C)c1)C1CCCN(C2Cc3ccccc3C2)C1 (centres undefined) | 4.77
COCC(=O)N1CCCC1c1cc(N2CCN(C(C)=O)CC2)cc(C)n1 (centres undefined) | -9.41
CNS(=O)(=O)c1ccc(C(=O)N2CCCCC2c2ccc(C)cc2)o1 (centres undefined) | -9.8
CC(C(N)=O)N(C)CCCc1cc(-c2ccc(F)cc2)n(C)n1 (centres undefined) | -4.87
Cc1cncc(NC(=O)c2ccc(CN3CCC(CO)CC3)cc2)c1 | 19
O=C1OCCC1N1CCN(C(=O)Cc2c[nH]c3ccccc23)CC1 (centres undefined) | -7.03
CCCN(CC)c1cc(C2CCNCC2)nc(C)n1 | -7.33

Structure (SMILES) | cytotoxicity at 10 µM [%]
Cc1ccc(-c2nc(CC(=O)NCC3CCCOC3)cs2)o1 (centres undefined) | -48
CNC(=O)CC1CC2(CCN(CC3CC3)CC2)Oc2ccccc21 (centres undefined) | -0.0368
COCCC(=O)N1CCC2(COCc3cnc(-c4cccnc4)nc32)C1 (centres undefined) | -115
Cc1cc(C(=O)NC2CCCCNC2=O)c(=O)[nH]c1C (centres undefined) | -3.35
O=C(c1ccco1)N1CCC2(CCOC2)C1 (centres undefined) | -3.65
CC(C)CNC(=O)N1CCC2(CC1)OC(C(N)=O)Cn1ccnc12 (centres undefined) | -103
Cc1cccc(CN2C(=O)CO[C@@H]3CN(Cc4cnn(C)c4)C[C@H]32)c1 | 1.1
CC(C)[C@H](NS(C)(=O)=O)C(=O)NCc1cc(-c2ccccc2)nn1C | -7.88
CCc1nc2n(n1)CCCC2Nc1nc(C2CC2)ns1 (centres undefined) | 3.03
Cc1noc(CCCC(=O)NC(C)c2ccccn2)n1 (centres undefined) | -10.9
O=C(Cn1cccnc1=O)NC(Cc1ccsc1)c1cccnc1 (centres undefined) | -25.7
O=C(NC[C@H]1OC[C@@H](NCc2ccc(F)cc2)[C@@H]1O)c1ccncc1 | 7.2
c1ccc2c(N3CCCCC3Cn3cncn3)ncnc2c1 (centres undefined) | 4.16
Cc1ccc(N2CCc3sc(C(=O)NCCN4CCCC4)cc32)nn1 | -2.19
CCC(=O)Nc1ccc2c(ccn2CC(=O)N(CC)CC)c1 | -12.2
COC(=O)c1cccc(S(=O)(=O)NC(=O)COC2CCCCC2)c1 | -10.1
CCN(Cc1noc(C)n1)C(=O)CCn1c(C)cc2ccccc21 | -3.97
Cc1ccc(CNC2CCCc3c2cnn3Cc2ccccc2)s1 (centres undefined) | 0.338
Cc1ncc(CC(=O)N2CCCC(COc3ccc(F)cc3)C2)c(=O)[nH]1 (centres undefined) | -142
COCCCNc1c(-c2ccccc2)c(=O)c1=O | 0.409
CNC(=O)CCc1cc(C)nc(C2CCN(C3CCCCC3)CC2)c1 | 4.54
CN(Cc1ccco1)C1CCC12CCN(C(=O)c1ccco1)CC2 (centres undefined) | -10.9

Structure (SMILES) | cytotoxicity at 10 µM [%]
Cc1cc(C)n(CC2CN(CC(=O)N3CCC3)CCO2)n1 (centres undefined) | -10.7
O=S(=O)(NC1CCC12CCN(CC1CCOCC1)CC2)c1ccccc1 (centres undefined) | -1.34
CCn1nc(C)c(CCNC(=O)C2CCCN(C(N)=O)C2)c1C (centres undefined) | -11.2
CN(C)C(=O)NC1COC2(CCN(Cc3ccco3)CC2)C1 (centres undefined) | -72.4
O=C1CCC2(CCCN(C(=O)c3ccoc3)C2)CN1Cc1ccncc1 (centres undefined) | 3.06
O=C(NCc1ccc(F)cc1)N1CCC(C2OCCO2)CC1 | -2.39
CCN1CCOCC12CCN(C(=O)Cc1cccs1)CC2 | 6.22
Cc1nc(C(=O)N2CCN(C(=O)C3CCC3)[C@@H]3CS(=O)(=O)C[C@@H]32)cs1 | 12.5
CN1CCC(Cc2noc(-c3cn(Cc4ccc(F)cc4)nn3)n2)CC1 | -4.18
COc1ccccc1CC1CCCN(CCC(N)=O)C1 (centres undefined) | -5.06
Cc1cnccc1CN1Cc2ccccc2OC2(CCC(CO)CC2)C1 (centres undefined) | -8.83
COc1ccnc(N2CCN(Cc3nc(-c4ccoc4)no3)CC2)c1 | -10.9
Cc1ccc(NC(=O)C2CCCN2C(=O)C2CC2)nc1 (centres undefined) | -2.15
Cc1ccc(CC2COCCN(S(C)(=O)=O)C2)nc1 (centres undefined) | -0.56
Cc1ccccc1NC(=O)c1cncc(C2CCNCC2)n1 | 1.54
O=C(C1CCOCC1)N1CCO[C@H]2[C@H](OCC3CC3)CC[C@@H]21 | 2.61
Cc1cnn(CCC(=O)N2CCOC(c3nc(C(C)(C)C)n[nH]3)C2)c1 (centres undefined) | 5.17
CC(C)c1nc(CN(C)C(=O)Cn2nc3ccccc3n2)no1 | 10.2
CC(C)C(=O)N1CCC([C@@H]2C[C@H](C(F)F)n3ncnc3N2)CC1 | 6.21
O=C(NC[C@H]1CCCO1)c1ccc(S(=O)(=O)N2C[C@H]3C[C@@H]2CN3)cc1 | 2.5
Cn1nc(C(=O)NCc2ccc(F)cc2)c2c1CCS(=O)(=O)C2 | 8.02
